In brackets after ≈: the same amount, converted by molar mass. Non-standard residues stand in square brackets, D forms with d. Residues, ends and D or L forms follow the SMILES beside them. d(hArg(Et2)) = CCN=C(NCC)NCCCC[C@@H](N)C(=O)O; dPhe(4-Cl) = N[C@H](Cc1ccc(Cl)cc1)C(=O)O; dPhe(4-F) = N[C@H](Cc1ccc(F)cc1)C(=O)O; d2Nal = N[C@H](Cc1ccc2ccccc2c1)C(=O)O
How the values were obtained:
Rattus norvegicus [1] = species: Rattus norvegicus; test: Evaluated for the release of histamine in rats (based on 10 animals per dose group); type: functional, organism-based
Rattus norvegicus [2] = test: Evaluated for the anti-ovulatory activity (rats were injected subcutaneously at noon on proestrus); type: functional
How it was run: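 Female rats with at least two consecutive normal 4-day cycles, confirmed by vaginal lavage cytology, were dosed once s.c. at noon on proestrus in 50% propylene glycol/0.9% saline. On the morning of expected estrus, the oviducts were examined for ovulated eggs, which were counted. The effective dose came from % females ovulating plotted against log dose, usually with ≥3 dose groups (10 rats per group total).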

EC50 (Rattus norvegicus [1]) | SMILES | ED50 (Rattus norvegicus [2])
6.2 µg/mL (≈ 4.27 µM) | CC(=O)N[C@H](Cc1ccc2ccccc2c1)C(=O)N[C@H](Cc1ccc(F)cc1)C(=O)N[C@H](Cc1cccnc1)C(=O)N[C@@H](CO)C(=O)N[C@@H](CCCN=C(N)N)C(=O)N[C@H](Cc1cccnc1)C(=O)N[C@@H](CC(C)C)C(=O)N[C@@H](CCCCNC1=NCCCN1)C(=O)N1CCC[C@H]1C(=O)N[C@H](C)C(N)=O | 0.5 µg
20 µg/mL (≈ 13.5 µM) | CC(=O)N[C@H](Cc1ccc2ccccc2c1)C(=O)N[C@H](Cc1ccc(Cl)cc1)C(=O)N[C@H](Cc1cccnc1)C(=O)N[C@@H](CO)C(=O)N[C@@H](Cc1ccc(O)cc1)C(=O)N[C@H](Cc1cccnc1)C(=O)N[C@@H](CC(C)C)C(=O)N[C@@H](CCCCNC1=NCCCN1)C(=O)N1CCC[C@H]1C(=O)N[C@H](C)C(N)=O | 0.68 µg
16 µg/mL (≈ 10.2 µM) | CC/N=C(\NCC)NCCCC[C@H](NC(=O)[C@H](CC(C)C)NC(=O)[C@@H](Cc1c[nH]c2ccccc12)NC(=O)[C@H](Cc1ccc(O)cc1)NC(=O)[C@H](CO)NC(=O)[C@@H](Cc1c[nH]c2ccccc12)NC(=O)[C@@H](Cc1ccc(Cl)cc1)NC(=O)[C@@H](Cc1ccc2ccccc2c1)NC(C)=O)C(=O)N1CCC[C@H]1C(=O)N[C@H](C)C(N)=O | ~0.9 µg
0.81 µg/mL (≈ 0.524 µM) | CC(=O)N[C@H](Cc1ccc2ccccc2c1)C(=O)N[C@H](Cc1ccc(Cl)cc1)C(=O)N[C@H](Cc1c[nH]c2ccccc12)C(=O)N[C@@H](CO)C(=O)N[C@@H](CCCN=C(N)N)C(=O)N[C@H](Cc1c[nH]c2ccccc12)C(=O)N[C@@H](CC(C)C)C(=O)N[C@@H](CCCCNC1=NCCCN1)C(=O)N1CCC[C@H]1C(=O)N[C@H](C)C(N)=O | >2 µg
< 0.01 µg/mL | CC/N=C(\NCC)NCCCC[C@@H](NC(=O)[C@H](Cc1ccc(O)cc1)NC(=O)[C@H](CO)NC(=O)[C@@H](Cc1cccnc1)NC(=O)[C@@H](Cc1ccc(Cl)cc1)NC(=O)[C@@H](Cc1ccc2ccccc2c1)NC(C)=O)C(=O)N[C@@H](Cc1ccccc1)C(=O)N[C@@H](CCCN=C(N)N)C(=O)N1CCC[C@H]1C(=O)N[C@H](C)C(N)=O | 0.5 µg
0.41 µg/mL (≈ 0.267 µM) | CC(=O)N[C@H](Cc1ccc2ccccc2c1)C(=O)N[C@H](Cc1ccc(Cl)cc1)C(=O)N[C@H](Cc1c[nH]c2ccccc12)C(=O)N[C@@H](CO)C(=O)N[C@@H](Cc1ccc(O)cc1)C(=O)N[C@H](CCCCNC1=NCCCN1)C(=O)N[C@@H](CC(C)C)C(=O)N[C@@H](CCCCN=C(N)N)C(=O)N1CCC[C@H]1C(=O)N[C@H](C)C(N)=O | 0.56 µg
196 µg/mL (≈ 131 µM) | CC/N=C(\NCC)NCCCC[C@H](NC(=O)[C@H](CC(C)C)NC(=O)[C@@H](Cc1cccnc1)NC(=O)[C@H](Cc1ccc(O)cc1)NC(=O)[C@H](CO)NC(=O)[C@@H](Cc1cccnc1)NC(=O)[C@@H](Cc1ccc(Cl)cc1)NC(=O)[C@@H](Cc1ccc2ccccc2c1)NC(C)=O)C(=O)N1CCC[C@H]1C(=O)N[C@H](C)C(N)=O | 0.6 µg
1.5 µg/mL (≈ 1.02 µM) | CC(=O)N[C@H](Cc1ccc2ccccc2c1)C(=O)N[C@H](Cc1ccc(Cl)cc1)C(=O)N[C@H](Cc1cccnc1)C(=O)N[C@@H](CO)C(=O)N[C@@H](CCCN=C(N)N)C(=O)N[C@H](Cc1cccnc1)C(=O)N[C@@H](CC(C)C)C(=O)N[C@@H](CCCCNC1=NCCCN1)C(=O)N1CCC[C@H]1C(=O)N[C@H](C)C(N)=O | 0.295 µg
23.6 µg/mL (≈ 15.9 µM) | CC/N=C(\NCC)NCCCC[C@H](NC(=O)[C@H](CC(C)C)NC(=O)[C@@H](Cc1cccnc1)NC(=O)[C@H](CCCN=C(N)N)NC(=O)[C@H](CO)NC(=O)[C@@H](Cc1cccnc1)NC(=O)[C@@H](Cc1ccc(Cl)cc1)NC(=O)[C@@H](Cc1ccc2ccccc2c1)NC(C)=O)C(=O)N1CCC[C@H]1C(=O)N[C@H](C)C(N)=O | 0.425 µg
59 µg/mL (≈ 35.5 µM) | CCCC/N=C(/N)NCCCC[C@@H](NC(=O)[C@H](Cc1ccc(O)cc1)NC(=O)[C@H](CO)NC(=O)[C@@H](Cc1cccnc1)NC(=O)[C@@H](Cc1ccc(F)cc1)NC(=O)[C@@H](Cc1ccc2ccccc2c1)NC(C)=O)C(=O)N[C@@H](CC(C)C)C(=O)N[C@@H](CCCCN=C(NCC(F)(F)F)NCC(F)(F)F)C(=O)N1CCC[C@H]1C(=O)N[C@H](C)C(N)=O | 1 µg
0.18 µg/mL (≈ 0.117 µM) | CCNC(=NCCCC[C@@H](NC(=O)[C@H](Cc1ccc(O)cc1)NC(=O)[C@H](CO)NC(=O)[C@@H](Cc1c[nH]c2ccccc12)NC(=O)[C@@H](Cc1ccc(Cl)cc1)NC(=O)[C@@H](Cc1ccc2ccccc2c1)NC(C)=O)C(=O)N[C@@H](CC(C)C)C(=O)N[C@@H](CCCN=C(N)N)C(=O)N1CCC[C@H]1C(=O)N[C@H](C)C(N)=O)NCC (Ac-[d2Nal][dPhe(4-Cl)][dW]SY[d(hArg(Et2))]LRP[dA]-NH2) | ~0.6 µg
0.51 µg/mL (≈ 0.355 µM) | CC(=O)N[C@H](Cc1ccc2ccccc2c1)C(=O)N[C@H](Cc1ccc(F)cc1)C(=O)N[C@H](Cc1c[nH]c2ccccc12)C(=O)N[C@@H](CO)C(=O)N[C@@H](Cc1ccc(O)cc1)C(=O)N[C@H](CCCN=C(N)N)C(=O)N[C@@H](CC(C)C)C(=O)N[C@@H](CCCN=C(N)N)C(=O)N1CCC[C@H]1C(=O)NCC(N)=O (Ac-[d2Nal][dPhe(4-F)][dW]SY[dR]LRPG-NH2) | 2.4 µg

— ChEMBL document CHEMBL1125326, “Potent gonadotropin releasing hormone antagonists with low histamine-releasing activity” (J Med Chem, 1992)
